Drawing on ChEMBL document CHEMBL1144821, “Synthesis and cytotoxic evaluation of some cribrostatin-ecteinascidin analogues” (2008), this text covers GI50, TGI and CC50 for 4 molecules.

Common to all, as to type: functional
Assay [1] has as its system HT-29. In words: Cytotoxicity against human HT29 cells by SRB method. The following applies: for CC50: read-out: LC50 (the source's name). An outline of the steps: (§1)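 Human tumour lines (breast MDA-MB-231, lung A-549, colon HT-29) seeded in 96-well plates and left 24 h, then given vehicle or compound at 10 to 0.0026 µg/mL (10 dilutions) for 72 h. Read-out by SRB: PBS washes, 1% glutaraldehyde fix 15 min, 0.4% SRB in 1% acetic acid 30 min RT, dye extracted into 10 mM Tris base, A490. A time-zero plate was read before treatment.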

For assay [2], the system named is A549. In words: Cytotoxicity against human A549 cells by SRB method. An outline of the steps: as §1
(In general: Sulforhodamine B stains cellular protein and so reports cell mass.)

Assay [3] relates to MDA-MB-231. In words: Cytotoxicity against human MDA-MB-231 cells by SRB method. The procedure, abridged:
as §1

The mark [4] stands for this setting: read-out: LC50 (the source's name).

For the molecule `COc1c(C)c(O)c2c(c1O)[C@@H]1C3=Cc4c(OC(C)=O)c(C)c5c(c4[C@H](COCc4ccccc4)N3[C@@H](C#N)[C@H](C2=O)N1C)OCO5`, in assay [1], the 50% growth inhibitory concentration (GI50) – broadly, the concentration at which growth is held to half of that of the control – came to 4.06 µM; net growth stopped (TGI) at 6.72 µM; the CC50 was 14.5 µM. Besides, the GI50 in assay [2] came to 6.57 µM. In assay [3], this molecule had a GI50 of 5.63 µM.

Turning to `C/C=C(/C)C(=O)OC[C@H]1c2c(c(OC(C)=O)c(C)c3c2OCO3)C=C2[C@H]3c4c(O)c(OC)c(C)c(O)c4C(=O)[C@@H](C(=O)N21)N3C`, the figures for the GI50 in assay [1], in assay [2] and in assay [3] were 11.1 µM, 7.73 µM and 14 µM, respectively.

`COc1c(C)cc2c(c1OCc1ccccc1)[C@@H]1C3=Cc4c(OC(C)=O)c(C)c(OC)c(OC)c4[C@H](COCc4ccccc4)N3[C@@H](C#N)[C@H](C2)N1C`: the GI50 in assay [1] was 0.2 µM; in assay [2] it was 0.24 µM; in assay [3] it was 0.26 µM. The figures for the concentration for total growth inhibition (TGI) in assay [1], in assay [2] and in assay [3] were 0.26 µM, 0.3 µM and 0.35 µM, respectively. Besides, the CC50 in assay [1] was 0.36 µM; in assay [2] (setting [4]), 0.41 µM; in assay [3] (setting [4]), 0.48 µM.

Regarding `C/C=C(/C)C(=O)OC[C@H]1C2=C(C=C3[C@H]4c5c(O)c(OC)c(C)c(O)c5C(=O)[C@@H](C(=O)N31)N4C)C(=O)C(C)=C(OC)C2=O` [CRIBROSTATIN 5], the values for the GI50 in assay [1], in assay [2] and in assay [3] were 6.74 µM, 7.09 µM and 4.49 µM, respectively. Further, the TGI (usually the concentration giving total growth inhibition) is 7.43 µM in assay [1] and 11.6 µM in assay [2].
